Experimental data published in ChEMBL document CHEMBL1144014, “Protein phosphatase inhibitory activity of tautomycin photoaffinity probes evaluated at femto-molar level” (Bioorg Med Chem, 2008).

Molecular target: Serine/threonine-protein phosphatase PP1-gamma catalytic subunit (Homo sapiens, UniProt P36873)
Assay: Inhibition of PP1gamma by firefly bioluminescence assay
Summary of the method: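 Recombinant PP1c (E. coli-expressed), concentration set by titration, diluted to 40 nM in Tris–HCl (pH 8.43) with 0.15% BSA and 4.0 mM DTT (DTT omitted for disulfide-containing probes). Inhibitor diacid (0–40 µM stock dilutions; 0–10 µM in assay) premixed with enzyme. Luciferin phosphate (40 µM, 5 µL) is added. After 6 min, released luciferin is read on an immobilized-luciferase column with photon counting, in triplicate. Ki is fitted with a tight-binding model.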

Sequence of Serine/threonine-protein phosphatase PP1-gamma catalytic subunit (P36873 whole entry): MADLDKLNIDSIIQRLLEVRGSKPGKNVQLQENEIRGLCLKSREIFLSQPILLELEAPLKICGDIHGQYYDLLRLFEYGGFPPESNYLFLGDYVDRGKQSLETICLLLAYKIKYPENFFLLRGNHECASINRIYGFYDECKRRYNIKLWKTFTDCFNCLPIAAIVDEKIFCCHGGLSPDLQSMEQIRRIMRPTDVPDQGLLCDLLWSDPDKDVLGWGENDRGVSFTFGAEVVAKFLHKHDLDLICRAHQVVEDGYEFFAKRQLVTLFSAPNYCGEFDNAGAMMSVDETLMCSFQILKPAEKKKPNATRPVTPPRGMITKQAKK

SMILES: COc1cc(C2(C(F)(F)F)N=N2)ccc1C(=O)NCCNC(=O)CO/N=C(\C)[C@@H](C)CC[C@@H]1O[C@@]2(CC[C@H]1C)CC[C@H](C)[C@H]([C@H](C)CC[C@H](O)[C@H](C)C(=O)C[C@@H](O)[C@H](OC)[C@H](OC(=O)C[C@@H](O)/C(C(=O)O)=C(\C)C(=O)O)C(C)C)O2
- Ki: 213 nM

SMILES: CO[C@@H]([C@H](O)CC(=O)[C@@H](C)[C@@H](O)CC[C@@H](C)[C@@H]1O[C@]2(CC[C@@H](C)[C@H](CC[C@H](C)/C(C)=N\OCC(=O)Nc3cccc(C(=O)c4ccccc4)c3)O2)CC[C@@H]1C)[C@H](OC(=O)C[C@@H](O)/C(C(=O)O)=C(\C)C(=O)O)C(C)C
- Ki: 32.5 nM

SMILES: CO[C@@H]([C@H](O)CC(=O)[C@@H](C)[C@@H](O)CC[C@@H](C)[C@@H]1O[C@]2(CC[C@@H](C)[C@H](CC[C@H](C)/C(C)=N\OCC(=O)NCCNC(=O)c3ccc(F)c(N=[N+]=[N-])c3)O2)CC[C@@H]1C)[C@H](OC(=O)C[C@@H](O)/C(C(=O)O)=C(\C)C(=O)O)C(C)C
- Ki: 8.4 nM

SMILES: COc1cc(C2(C(F)(F)F)N=N2)ccc1C(=O)NCCNC(=O)CO/N=C(/C)[C@@H](C)CC[C@@H]1O[C@@]2(CC[C@H]1C)CC[C@H](C)[C@H]([C@H](C)CC[C@H](O)[C@H](C)C(=O)C[C@@H](O)[C@H](OC)[C@H](OC(=O)C[C@@H](O)/C(C(=O)O)=C(\C)C(=O)O)C(C)C)O2
- Ki: 49.7 nM

SMILES: CO[C@@H]([C@H](O)CC(=O)[C@@H](C)[C@@H](O)CC[C@@H](C)[C@@H]1O[C@]2(CC[C@@H](C)[C@H](CC[C@H](C)/C(C)=N/OCC(=O)Nc3cccc(C(=O)c4ccccc4)c3)O2)CC[C@@H]1C)[C@H](OC(=O)C[C@@H](O)/C(C(=O)O)=C(\C)C(=O)O)C(C)C
- Ki: 8 nM

SMILES: CO[C@@H]([C@H](O)CC(=O)[C@@H](C)[C@@H](O)CC[C@@H](C)[C@@H]1O[C@]2(CC[C@@H](C)[C@H](CC[C@H](C)/C(C)=N/OCC(=O)NCCSSCCNC(=O)c3ccc(F)c(N=[N+]=[N-])c3)O2)CC[C@@H]1C)[C@H](OC(=O)C[C@@H](O)/C(C(=O)O)=C(\C)C(=O)O)C(C)C
- Ki: 19.6 nM

SMILES: CO[C@@H]([C@H](O)CC(=O)[C@@H](C)[C@@H](O)CC[C@@H](C)[C@@H]1O[C@]2(CC[C@@H](C)[C@H](CC[C@H](C)/C(C)=N/OCC(=O)NCCCNC(=O)c3ccc(F)c(N=[N+]=[N-])c3)O2)CC[C@@H]1C)[C@H](OC(=O)C[C@@H](O)/C(C(=O)O)=C(\C)C(=O)O)C(C)C
- Ki: 3.4 nM

SMILES: CO[C@@H]([C@H](O)CC(=O)[C@@H](C)[C@@H](O)CC[C@@H](C)[C@@H]1O[C@]2(CC[C@@H](C)[C@H](CC[C@H](C)/C(C)=N/OCC(=O)NCCNC(=O)c3ccc(F)c(N=[N+]=[N-])c3)O2)CC[C@@H]1C)[C@H](OC(=O)C[C@@H](O)/C(C(=O)O)=C(\C)C(=O)O)C(C)C
- Ki: 17.3 nM

SMILES: CO[C@@H]([C@H](O)CC(=O)[C@@H](C)[C@@H](O)CC[C@@H](C)[C@@H]1O[C@]2(CC[C@@H](C)[C@H](CC[C@H](C)/C(C)=N\OCC(=O)NCCSSCCNC(=O)c3ccc(F)c(N=[N+]=[N-])c3)O2)CC[C@@H]1C)[C@H](OC(=O)C[C@@H](O)/C(C(=O)O)=C(\C)C(=O)O)C(C)C
- Ki: 23.9 nM

SMILES: CO[C@@H]([C@H](O)CC(=O)[C@@H](C)[C@@H](O)CC[C@@H](C)[C@@H]1O[C@]2(CC[C@@H](C)[C@H](CC[C@H](C)C(C)=O)O2)CC[C@@H]1C)[C@H](OC(=O)C[C@@H](O)/C(C(=O)O)=C(\C)C(=O)O)C(C)C [TAUTOMYCIN DIACID]
- Ki: 4.5 nM
